Series [1] addresses T1, Type-1 angiotensin II receptor (Homo sapiens, UniProt P30556).
T1 sequence (P30556 whole entry): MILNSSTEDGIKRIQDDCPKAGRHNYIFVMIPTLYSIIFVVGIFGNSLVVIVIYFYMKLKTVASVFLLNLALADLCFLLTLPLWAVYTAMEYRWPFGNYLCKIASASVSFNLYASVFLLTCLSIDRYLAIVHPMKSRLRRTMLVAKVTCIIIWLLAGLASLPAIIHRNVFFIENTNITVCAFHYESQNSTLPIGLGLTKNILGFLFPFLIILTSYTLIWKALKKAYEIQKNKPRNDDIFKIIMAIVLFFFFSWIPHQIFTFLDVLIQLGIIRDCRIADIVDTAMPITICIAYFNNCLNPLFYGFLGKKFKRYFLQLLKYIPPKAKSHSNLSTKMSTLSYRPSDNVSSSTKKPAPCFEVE
The series can be described thus: Displacement of [125-I]-[Sar1, Ile8] from recombinant human AT1R transfected in human HEK293 cells incubated for 2 hrs by liquid scintillation counter analysis. In kind it is cell-based.

For series [2], the target named is T2, Type-2 angiotensin II receptor (Homo sapiens, UniProt P50052).
T2 sequence (P50052 whole entry): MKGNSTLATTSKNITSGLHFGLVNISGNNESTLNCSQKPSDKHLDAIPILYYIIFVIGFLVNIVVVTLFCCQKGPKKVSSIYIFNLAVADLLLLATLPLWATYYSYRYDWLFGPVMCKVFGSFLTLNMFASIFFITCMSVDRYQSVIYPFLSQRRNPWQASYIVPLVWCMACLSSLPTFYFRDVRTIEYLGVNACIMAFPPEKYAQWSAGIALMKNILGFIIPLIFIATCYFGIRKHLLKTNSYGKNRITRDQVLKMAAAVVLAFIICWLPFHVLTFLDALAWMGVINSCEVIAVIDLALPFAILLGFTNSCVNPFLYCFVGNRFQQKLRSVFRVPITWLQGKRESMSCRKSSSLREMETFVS
The series can be described thus: Displacement of [125-I]-[Sar1, Ile8] from recombinant human AT2R transfected in human HEK293 cells incubated for 2 hrs by liquid scintillation counter analysis. The format is cell-based.

Series [3] in a line: Stability of compound in human plasma assessed as parent compound remaining incubated for 24 hrs by LC-MS/MS analysis. The format is ADME, cell-free. Particulars: read-out: Stabilty. Put shortly:
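Peptides were incubated in human plasma and sampled at different time intervals up to 24 h. Remaining concentration was monitored by LC-MS using selected abundant transitions and expressed relative to the initial concentration.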

The species named for the next series is Homo sapiens. Nature of the series: Selectivity index, ratio of IC50 for displacement of [125-I]-[Sar1, Ile8] from recombinant human AT1R transfected in human HEK293 cells to IC50 for displacement of [125-I]-[Sar1, Ile8] from recombinant human AT2R transfected in human HEK293 cells.

Consider seven compounds from ChEMBL document CHEMBL4811266 (Bioorg Med Chem Lett, 2021).

Numbered stars: 1 amine (or outer) side, 2 acyl side, 3 side chain; on linkers, the order of the positions; unused ones are H or OH. Square brackets hold non-standard residues; d marks the D form. Peptide text beside a SMILES is read from it. X1 = O=C([C@@H]1Cc2cc(O)ccc2CN1[*:1])[*:2]; Tic(7-OH) = O=C(O)[C@@H]1Cc2ccc(O)cc2CN1 Where only a bound is given, the exact number is not on record here.

As a reminder, the IC50 is the point on the concentration scale where inhibition reaches its midpoint. Regarding `CC[C@H](C)[C@H](NC(=O)[C@H](Cc1ccc(O)cc1)NC(=O)[C@@H](NC(=O)[C@H](CCCNC(=N)N)NC(=O)[C@@H](N)CC(=O)O)C(C)C)C(=O)N[C@H]1Cc2c([nH]c3ccccc23)CN(CC(=O)N[C@@H](Cc2ccccc2)C(=O)O)C1=O`, the IC50 in series [1] was over 10000 nM; in series [2], 45.7 nM. For the same compound, in series [3], the remaining at 24 h was over 50%. Also, the Ratio IC50 in the series filed under Homo sapiens was over 219.
On to H-DRVYIYPF-OH, for which the IC50 in series [1] amounted to 72600 nM. The remaining at 24 h in series [3] is over 50%. Also, the Ratio IC50 in the series filed under Homo sapiens came to 18000.
Regarding `CC[C@H](C)[C@H](NC(=O)[C@H](Cc1ccc(O)cc1)NC(=O)[C@@H](NC(=O)[C@H](CCCNC(=N)N)NC(=O)[C@@H](N)CC(=O)O)C(C)C)C(=O)N1Cc2cc(O)ccc2C[C@H]1C(=O)N1CCC[C@H]1C(=O)N[C@@H](Cc1ccccc1)C(=O)O` (H-DRVYI[Tic(7-OH)]PF-OH), the values for the IC50 in series [1] and in series [2] were over 10000 nM and 89.2 nM, respectively. For the same compound, the remaining at 24 h in series [3] is over 90%. The Ratio IC50 in the series filed under Homo sapiens is over 112.
As for `CC[C@H](C)[C@H](NC(=O)[C@H](Cc1ccc(O)cc1)NC(=O)[C@@H](NC(=O)[C@@H](N)CCCNC(=N)N)C(C)C)C(=O)N1Cc2ccc(O)cc2C[C@H]1C(=O)N1CCC[C@H]1C(=O)N[C@@H](Cc1ccccc1)C(=O)O` (H-RVYI[X1]PF-OH), the IC50 in series [1] was found to be 2010 nM; in series [2], 315 nM. Further, in series [3], the remaining at 24 h is over 50%. The Ratio IC50 in the series listed under Homo sapiens is 6.4.
On to `CC[C@H](C)[C@H](NC(=O)[C@H](Cc1ccc(O)cc1)NC(=O)[C@@H](NC(=O)[C@@H](N)CCCNC(=N)N)C(C)C)C(=O)N1Cc2cc(O)ccc2C[C@H]1C(=O)N1CCC[C@H]1C(=O)N[C@@H](Cc1ccccc1)C(=O)O` (H-RVYI[Tic(7-OH)]PF-OH), for which the IC50 in series [1] turned out to be 134 nM; in series [2] it was 119 nM. For the same compound, in series [3], the remaining at 24 h was over 70%. In addition, the Ratio IC50 in the series listed under Homo sapiens was 1.1.
Consider `CC[C@H](C)[C@H](NC(=O)[C@H](Cc1ccc(O)cc1)NC(=O)[C@@H](NC(=O)[C@H](CCCNC(=N)N)NC(=O)[C@@H](N)CC(=O)O)C(C)C)C(=O)N1Cc2ccc(O)cc2C[C@H]1C(=O)N1CCC[C@H]1C(=O)N[C@@H](Cc1ccccc1)C(=O)O` (H-DRVYI[X1]PF-OH), for which the IC50 in series [1] was 174 nM; in series [2] it was 59.3 nM. Moreover, the remaining at 24 h in series [3] was over 50%. Besides, in the series filed under Homo sapiens, the Ratio IC50 turned out to be 2.9.
For `CC[C@H](C)[C@H](NC(=O)[C@H](Cc1ccc(O)cc1)NC(=O)[C@@H](NC(=O)[C@@H](N)CCCNC(=N)N)C(C)C)C(=O)N[C@H]1Cc2c([nH]c3ccccc23)CN(CC(=O)N[C@@H](Cc2ccccc2)C(=O)O)C1=O`, in that order: over 10000 nM, 107 nM, 70% and over 94.
